{
  "source": "paper PMC7451071",
  "about": "(MedChemComm, 2019)",
  "key": {"p42/p44mapk pathway": {"system": "p42/p44mapk pathway", "conditions": "cited from earlier work"}, "AT2 receptor [1]": {"system": "AT2 receptor", "conditions": "cited from earlier work; for Induction of neurite outgrowth: NG108-15 cells"}, "AT2 receptor [2]": {"target": "T1, AT2 receptor (Sus scrofa, UniProt A0A4X1W622)", "T1 sequence (A0A4X1W622 1-362)": "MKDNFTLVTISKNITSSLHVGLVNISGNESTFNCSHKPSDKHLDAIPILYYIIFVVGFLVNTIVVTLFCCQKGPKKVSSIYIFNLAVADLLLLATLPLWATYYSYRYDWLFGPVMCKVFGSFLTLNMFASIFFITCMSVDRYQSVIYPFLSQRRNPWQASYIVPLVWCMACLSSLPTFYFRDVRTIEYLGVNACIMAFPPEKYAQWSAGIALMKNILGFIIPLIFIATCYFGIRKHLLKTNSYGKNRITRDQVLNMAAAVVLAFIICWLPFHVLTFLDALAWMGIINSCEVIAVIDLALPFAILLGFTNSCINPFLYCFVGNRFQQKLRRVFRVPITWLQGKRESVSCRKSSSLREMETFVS", "experiment": "AT2 receptor binding, displacement of [125I]Ang II from pig uterus", "conditions": "versus compound 3"}, "AT2 receptor [3]": {"system": "AT2 receptor", "experiment": "Neurite outgrowth assay in NG108-15 cells", "type": "cell-based", "conditions": "for Function (10 nM): three days, alone, with 10 μM PD 123319 or 100 nM Ang II", "how_it_was_run": "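NG108-15 cells (passages 18–25; DMEM, 10% FBS, HAT, gentamycin; 37 °C, 7% CO2) plated at 3.6 × 10^4 cells/35 mm dish. They were treated once daily for three days from 24 h post-plating with 10 nM test compound (some also 100 nM). Test compound was added alone or 30 min before 100 nM Ang II; 10 μM PD 123319 was given 30 min before agonist. On day 4, phase-contrast micrographs were scored as % of ≥400 cells bearing a neurite longer than the cell body. Duplicates, three independent experiments, mean ± SEM, two-way ANOVA.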"}, "AT2 receptor [4]": {"target": "AT2 receptor", "conditions": "AT2R antagonist; cited from earlier work"}},
  "note": "pIC50: −log10 of the molar value. “Also recorded” adds a separate entry of the source.",
  "data": [
    {"molecule": "CC(C)(C)c1cc(C=C(C#N)C(N)=S)cc(C(C)(C)C)c1O", "note": "[AG879, α-cyano-(3,5-di-t-butyl-4-hydroxy)thiocinnamide]", "values": [
      {"measurement": "Inhibition of the p42/p44mapk pathway", "setting": "p42/p44mapk pathway", "result": "only partially inhibits"},
      {"measurement": "Effect on neurite outgrowth (inhibition)", "setting": "AT2 receptor [1]", "result": "total"}
    ]},
    {"molecule": "CCCCOC(=O)NS(=O)(=O)c1ccc2c(c1-c1ccc(Cn3ccnc3)cc1)CCC2C(C)C", "note": "(centres unmarked) [Compound 7a, N-(Butoxycarbonyl)-4-[4-(imidazol-1-yl)-methylphenyl]-1-isopropylindan-5-sulfonamide]", "values": [
      {"measurement": "Loss in affinity compared to non rigidified analogue 3", "setting": "AT2 receptor [2]", "result": "~200", "unit": "times"},
      {"measurement": "Degree of neurite outgrowth induced", "setting": "AT2 receptor [3]; 10 nM, NG108-15 cells", "result": "highest degree of neurite outgrowth among this set of compounds"},
      {"measurement": "Function (10 nM)", "setting": "AT2 receptor [3]; 10 nM, NG108-15 cells", "result": "strong agonistic effect; also recorded: Agonist"}
    ]},
    {"molecule": "CCCCOC(=O)NS(=O)(=O)c1ccc2c(c1-c1ccc(Cn3ccnc3)cc1)CCC2C(C)C", "note": "(centres unmarked) [Compound 7b, N-(Butoxycarbonyl)-4-[4-(imidazol-1-yl)-methylphenyl]-1-isopropylindan-5-sulfonamide]", "values": [
      {"measurement": "Function (10 nM)", "setting": "AT2 receptor [3]; 10 nM, NG108-15 cells", "result": "antagonism; also recorded: Antagonist"}
    ]},
    {"molecule": "CCCCOC(=O)NS(=O)(=O)c1ccc2c(c1-c1cccc(Cn3ccnc3)c1)CCC2C(C)C", "note": "(centres unmarked) [Compound 8a, N-(Butoxycarbonyl)-4-[3-(imidazol-1-yl)-methylphenyl]-1-isopropylindan-5-sulfonamide]", "values": [
      {"measurement": "Function (10 nM)", "setting": "AT2 receptor [3]; 10 nM, NG108-15 cells", "result": "Antagonist"}
    ]},
    {"molecule": "CCCCOC(=O)NS(=O)(=O)c1ccc2c(c1-c1cccc(Cn3ccnc3)c1)CCC2C(C)C", "note": "(centres unmarked) [Compound 8b, N-(Butoxycarbonyl)-4-[3-(imidazol-1-yl)-methylphenyl]-1-isopropylindan-5-sulfonamide]", "values": [
      {"measurement": "Function (10 nM)", "setting": "AT2 receptor [3]; 10 nM, NG108-15 cells", "result": "Antagonist"}
    ]},
    {"molecule": "CCCCOC(=O)NS(=O)(=O)c1cc2c(cc1-c1ccc(Cn3ccnc3)cc1)CCC2C(C)C", "note": "(centres unmarked) [Compound 9a, N-(Butoxycarbonyl)-5-[4-(imidazol-1-yl)-methylphenyl]-1-isopropylindan-6-sulfonamide]", "values": [
      {"measurement": "Function (10 nM)", "setting": "AT2 receptor [3]; 10 nM, NG108-15 cells", "result": "agonistic properties; also recorded: Agonist"}
    ]},
    {"molecule": "CCCCOC(=O)NS(=O)(=O)c1cc2c(cc1-c1ccc(Cn3ccnc3)cc1)CCC2C(C)C", "note": "(centres unmarked) [Compound 9b, N-(Butoxycarbonyl)-5-[4-(imidazol-1-yl)-methylphenyl]-1-isopropylindan-6-sulfonamide]", "values": [
      {"measurement": "Function (10 nM)", "setting": "AT2 receptor [3]; 10 nM, NG108-15 cells", "result": "agonistic properties; also recorded: Agonist"}
    ]},
    {"molecule": "CCCCOC(=O)NS(=O)(=O)c1cc2c(cc1-c1cccc(Cn3ccnc3)c1)CCC2C(C)C", "note": "(centres unmarked) [Compound 10a, N-(Butoxycarbonyl)-5-[3-(imidazol-1-yl)-methylphenyl]-1-isopropylindan-6-sulfonamide]", "values": [
      {"measurement": "Function (10 nM)", "setting": "AT2 receptor [3]; 10 nM, NG108-15 cells", "result": "Antagonist"}
    ]},
    {"molecule": "CCCCOC(=O)NS(=O)(=O)c1cc2c(cc1-c1cccc(Cn3ccnc3)c1)CCC2C(C)C", "note": "(centres unmarked) [Compound 10b, N-(Butoxycarbonyl)-5-[3-(imidazol-1-yl)-methylphenyl]-1-isopropylindan-6-sulfonamide]", "values": [
      {"measurement": "Function (10 nM)", "setting": "AT2 receptor [3]; 10 nM, NG108-15 cells", "result": "agonistic effect; also recorded: Agonist"}
    ]},
    {"molecule": "Cc1cc(Cn2cnc3c2C[C@@H](C(=O)O)N(C(=O)C(c2ccccc2)c2ccccc2)C3)ccc1N(C)C", "note": "[PD 123319, reference compound]", "values": [
      {"measurement": "pIC50", "setting": "AT2 receptor [4]", "result": 7.47},
      {"measurement": "Effect of co-incubation on induced neurite outgrowth", "setting": "AT2 receptor [3]; 10 μM PD 123319 co-incubated with agonists", "result": "reduced the induced neurite outgrowth"},
      {"measurement": "Morphology on treatment alone", "setting": "AT2 receptor [3]; PD 123319 alone, data not shown", "result": "did not alter the morphology compared to untreated cells"}
    ]},
    {"molecule": "Ang II: hypertensive octapeptide angiotensin II", "values": [
      {"measurement": "Induction of neurite outgrowth", "setting": "AT2 receptor [1]", "result": "induces neurite outgrowth"}
    ]},
    {"molecule": "Nα-nicotinoyl-Tyr-(Nα-Cbz-Arg)-Lys-His-Pro-Ile [CGP-42112]", "values": [
      {"measurement": "Induction of neurite outgrowth", "setting": "AT2 receptor [1]", "result": "induces neurite outgrowth"}
    ]}
  ]
}
